According to PMC3677213 (Antiviral research, 2013):
Like-named read-outs stand apart in the source and are kept apart here.

Experiments:
[1] = tested on: HIV-1 NL4-3 integrase T66I; type: cell-based; details: MT-4 cells; IN substitution T66I
[2] = tested on: HIV-1 NL4-3 integrase E92Q/N155H; type: cell-based; details: MT-4 cells; IN substitutions E92Q/N155H
[3] = tested on: WT HIV-1 NL4-3; type: cell-based; details: MT-4 cells
[4] = tested on: HIV-1 NL4-3 integrase N155H; type: cell-based; details: MT-4 cells; IN substitution N155H
[5] = tested on: HIV-1 NL4-3 integrase Y143C; type: cell-based; details: MT-4 cells; IN substitution Y143C
[6] = biological target: CYP2D6 (Homo sapiens, UniProt P10635); assay: Cytochrome P-450 isozyme inhibition assay in human liver microsomes; type: in vitro ADME
[7] = tested on: HIV-1 (Group M) isolate 98IN022, subtype C; assay: Antiviral assay in fresh human PBMCs; type: cell-based
[8] = Cytotoxicity in human PBMC cultures; type: cell-based; details: peripheral blood mononuclear cells (PBMCs)
Outline: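 Freshly isolated human PBMCs are cultured with test compound. Viability is read out with the tetrazolium-based dye MTS, and CC50 is derived from that read-out.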

[9] = tested on: HIV-1 (Group M) isolate CMU08, subtype E; assay: Antiviral assay in fresh human PBMCs; type: cell-based
[10] = biological target: CYP3A4 (Homo sapiens, UniProt P08684); assay: Cytochrome P-450 isozyme inhibition assay in human liver microsomes; type: in vitro ADME
[11] = tested on: HIV-1 (Group M) isolate 93UG067, subtype D; assay: Antiviral assay in fresh human PBMCs; type: cell-based
[12] = biological target: UGT1A4 (Homo sapiens, UniProt P22310); assay: UGT inhibition study with trifluoperazine as substrate; type: in vitro ADME; details: human liver microsomes
Outline: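 Pooled human liver microsomes (0.2 mg/mL protein) were held with alamethicin (0.024 mg/mg protein) in 100 mM potassium phosphate, pH 7.4, with 5 mM MgCl2 at 0 °C for 15 min. Test compound in DMSO (0 to 300 μM) and trifluoperazine substrate were added, with organic solvent <1.6%. Mixtures were preincubated 3 min at 37 °C, then started with UDPGA (final 4 mM) and run 15 min. Acetonitrile stop, centrifugation, HPLC-UV of supernatant.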

[13] = biological target: CYP2C19 (Homo sapiens, UniProt P33261); assay: Cytochrome P-450 isozyme inhibition assay in human liver microsomes; type: in vitro ADME
[14] = tested on: HIV-1 (Group M) isolate 91US004, subtype B; assay: Antiviral assay in fresh human PBMCs; type: cell-based
[15] = tested on: SIV isolate MAC251; assay: Antiviral assay in fresh human PBMCs; type: cell-based; details: PBMC
Outline: (§1)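 Freshly isolated human PBMCs are infected with virus and cultured with test compound. Replication is measured as reverse transcriptase activity in culture supernatants, using a microtiter plate-based RT reaction. EC50 is the concentration giving 50% inhibition, as the mean of three determinations. CC50 is measured in parallel with the tetrazolium dye MTS, and therapeutic index = CC50/EC50.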

[16] = tested on: HIV-1 (Group M) isolate CDC310342, CRF02-AG; assay: Antiviral assay in fresh human PBMCs; type: cell-based
[17] = tested on: HIV-1 NL4-3 integrase Q148R; type: cell-based; details: MT-4 cells; IN substitution Q148R
[18] = biological target: UGT1A3 (Homo sapiens, UniProt P35503); assay: UGT substrate activity with cDNA-expressed isozyme; type: in vitro ADME; details: UGT1A3 (BD Biosciences); HPLC
[19] = tested on: HIV-1 (Group M) isolate G3, subtype G; assay: Antiviral assay in fresh human PBMCs; type: cell-based
[20] = biological target: CYP2C8 (Homo sapiens, UniProt P10632); assay: Cytochrome P-450 isozyme inhibition assay in human liver microsomes; type: in vitro ADME
[21] = biological target: UGT1A1 (Homo sapiens, UniProt P22309); assay: UGT substrate activity with cDNA-expressed isozyme; type: in vitro ADME; details: UGT1A1 (BD Biosciences); HPLC
[22] = tested on: HIV-2 isolate CDC310319; assay: Antiviral assay in fresh human PBMCs; type: cell-based
Outline: as §1

[23] = tested on: HIV-1, HIV-2 and SIV isolates; assay: Antiviral assay in PBMCs, all isolates together; type: cell-based; details: PBMC, read-out: mean EC50 (± SD), all isolates
[24] = biological target: CYP2C9 (Homo sapiens, UniProt P11712); assay: Cytochrome P-450 isozyme inhibition assay in human liver microsomes; type: in vitro ADME
[25] = tested on: HIV-1 (Group M) isolate 93BR029, subtype F; assay: Antiviral assay in fresh human PBMCs; type: cell-based
[26] = tested on: CYP isozymes (3A4, 2D6, 2C8, 2C9, 2C19); assay: Activation of CYP isozymes; type: in vitro ADME; details: human liver microsomes; CYP 3A4, 2D6, 2C8, 2C9, 2C19
[27] = tested on: HIV-1 (Group M) isolate 92RW016, subtype A; assay: Antiviral assay in fresh human PBMCs; type: cell-based
[28] = tested on: UGT in pooled human liver microsomes (UGT 1A1, 1A4, 1A6, 1A9 and 2B7); assay: UGT substrate activity in pooled human liver microsomes; type: in vitro ADME
[29] = In vitro human liver microsome stability; type: in vitro ADME
[30] = tested on: UGT isozymes; assay: Activation of UGT isozymes in human liver microsomes; type: in vitro ADME; details: kinetic studies in human liver microsomes
[31] = Human immunodeficiency virus 1, PBMC, in Homo sapiens, read-out: EC50 (± SD)

Sequence of CYP2C9 (P11712 whole entry): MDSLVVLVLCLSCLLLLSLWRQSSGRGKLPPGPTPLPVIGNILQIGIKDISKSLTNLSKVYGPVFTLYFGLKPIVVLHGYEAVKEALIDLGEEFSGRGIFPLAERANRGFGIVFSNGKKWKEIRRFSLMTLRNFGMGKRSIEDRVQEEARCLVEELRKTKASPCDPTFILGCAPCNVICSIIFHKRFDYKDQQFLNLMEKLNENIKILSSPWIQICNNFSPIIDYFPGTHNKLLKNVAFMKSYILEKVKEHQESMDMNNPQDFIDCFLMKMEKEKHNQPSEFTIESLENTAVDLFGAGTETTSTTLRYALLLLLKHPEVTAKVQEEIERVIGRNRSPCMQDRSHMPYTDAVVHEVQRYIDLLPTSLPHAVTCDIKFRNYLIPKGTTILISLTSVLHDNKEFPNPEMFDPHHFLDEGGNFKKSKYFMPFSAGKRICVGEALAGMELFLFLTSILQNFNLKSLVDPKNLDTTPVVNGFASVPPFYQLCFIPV
Sequence of UGT1A1 (P22309 26-533): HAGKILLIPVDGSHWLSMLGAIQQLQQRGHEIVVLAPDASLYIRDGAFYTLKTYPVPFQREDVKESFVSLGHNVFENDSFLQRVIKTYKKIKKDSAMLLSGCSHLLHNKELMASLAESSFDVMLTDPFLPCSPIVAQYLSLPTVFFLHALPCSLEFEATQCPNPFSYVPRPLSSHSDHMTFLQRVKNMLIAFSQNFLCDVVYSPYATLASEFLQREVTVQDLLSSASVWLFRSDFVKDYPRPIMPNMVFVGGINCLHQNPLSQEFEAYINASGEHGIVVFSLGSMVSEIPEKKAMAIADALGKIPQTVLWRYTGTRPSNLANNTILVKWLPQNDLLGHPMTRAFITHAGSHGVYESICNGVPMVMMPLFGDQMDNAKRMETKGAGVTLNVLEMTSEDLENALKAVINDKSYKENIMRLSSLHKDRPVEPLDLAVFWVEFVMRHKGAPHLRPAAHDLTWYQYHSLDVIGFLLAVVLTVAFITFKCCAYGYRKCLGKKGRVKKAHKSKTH
Sequence of CYP3A4 (P08684 whole entry): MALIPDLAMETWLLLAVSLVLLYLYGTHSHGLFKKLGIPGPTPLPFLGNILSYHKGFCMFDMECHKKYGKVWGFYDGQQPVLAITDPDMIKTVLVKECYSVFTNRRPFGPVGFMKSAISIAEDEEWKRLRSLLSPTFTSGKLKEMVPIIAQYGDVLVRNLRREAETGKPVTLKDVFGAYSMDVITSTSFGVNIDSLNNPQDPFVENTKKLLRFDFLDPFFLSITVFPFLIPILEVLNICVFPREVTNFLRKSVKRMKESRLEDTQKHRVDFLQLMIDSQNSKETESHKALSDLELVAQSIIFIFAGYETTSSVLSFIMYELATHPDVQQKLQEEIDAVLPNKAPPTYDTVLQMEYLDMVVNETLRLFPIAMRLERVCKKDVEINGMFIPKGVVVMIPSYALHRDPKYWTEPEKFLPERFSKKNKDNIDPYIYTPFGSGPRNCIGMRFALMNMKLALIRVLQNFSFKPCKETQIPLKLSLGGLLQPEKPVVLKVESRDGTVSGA
Sequence of CYP2C19 (P33261 whole entry): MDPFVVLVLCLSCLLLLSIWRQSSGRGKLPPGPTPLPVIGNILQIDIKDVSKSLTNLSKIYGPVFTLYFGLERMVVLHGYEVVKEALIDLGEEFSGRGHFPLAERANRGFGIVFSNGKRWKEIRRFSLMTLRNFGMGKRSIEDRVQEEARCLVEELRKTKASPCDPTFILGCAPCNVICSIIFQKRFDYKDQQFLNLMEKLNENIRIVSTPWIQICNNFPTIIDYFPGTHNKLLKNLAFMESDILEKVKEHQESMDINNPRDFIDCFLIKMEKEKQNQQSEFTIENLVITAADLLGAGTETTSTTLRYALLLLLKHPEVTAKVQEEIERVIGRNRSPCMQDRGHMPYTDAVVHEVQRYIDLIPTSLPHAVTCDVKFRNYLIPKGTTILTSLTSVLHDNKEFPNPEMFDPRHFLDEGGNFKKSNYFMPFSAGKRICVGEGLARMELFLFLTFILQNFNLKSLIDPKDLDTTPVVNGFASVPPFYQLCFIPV
Sequence of CYP2C8 (P10632 whole entry): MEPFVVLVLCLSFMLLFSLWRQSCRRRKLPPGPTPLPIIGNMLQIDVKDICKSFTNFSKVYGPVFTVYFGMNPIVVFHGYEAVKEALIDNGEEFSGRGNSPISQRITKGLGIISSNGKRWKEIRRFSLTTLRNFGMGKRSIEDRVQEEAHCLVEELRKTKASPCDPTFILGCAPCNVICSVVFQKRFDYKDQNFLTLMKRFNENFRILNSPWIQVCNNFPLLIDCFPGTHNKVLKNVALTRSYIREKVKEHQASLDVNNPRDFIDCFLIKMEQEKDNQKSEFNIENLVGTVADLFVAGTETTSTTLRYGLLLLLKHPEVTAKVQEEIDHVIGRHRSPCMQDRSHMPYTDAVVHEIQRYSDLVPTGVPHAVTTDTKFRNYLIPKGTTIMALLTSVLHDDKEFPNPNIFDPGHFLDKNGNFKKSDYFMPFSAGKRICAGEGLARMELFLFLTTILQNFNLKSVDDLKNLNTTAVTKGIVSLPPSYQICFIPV
Sequence of UGT1A3 (P35503 29-534): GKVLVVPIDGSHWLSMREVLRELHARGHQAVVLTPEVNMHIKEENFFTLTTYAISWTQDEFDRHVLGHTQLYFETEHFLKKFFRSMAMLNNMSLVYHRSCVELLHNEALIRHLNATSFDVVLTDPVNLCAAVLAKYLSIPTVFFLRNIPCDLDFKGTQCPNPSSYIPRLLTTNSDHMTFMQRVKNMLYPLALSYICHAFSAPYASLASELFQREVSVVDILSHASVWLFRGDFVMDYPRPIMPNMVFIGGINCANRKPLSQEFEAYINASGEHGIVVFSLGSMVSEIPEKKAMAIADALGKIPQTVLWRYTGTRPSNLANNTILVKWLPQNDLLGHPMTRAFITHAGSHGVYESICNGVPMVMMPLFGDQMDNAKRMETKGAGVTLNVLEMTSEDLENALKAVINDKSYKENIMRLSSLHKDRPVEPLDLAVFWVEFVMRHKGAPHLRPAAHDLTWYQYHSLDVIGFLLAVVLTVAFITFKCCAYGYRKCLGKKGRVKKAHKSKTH
Sequence of CYP2D6 (P10635 whole entry): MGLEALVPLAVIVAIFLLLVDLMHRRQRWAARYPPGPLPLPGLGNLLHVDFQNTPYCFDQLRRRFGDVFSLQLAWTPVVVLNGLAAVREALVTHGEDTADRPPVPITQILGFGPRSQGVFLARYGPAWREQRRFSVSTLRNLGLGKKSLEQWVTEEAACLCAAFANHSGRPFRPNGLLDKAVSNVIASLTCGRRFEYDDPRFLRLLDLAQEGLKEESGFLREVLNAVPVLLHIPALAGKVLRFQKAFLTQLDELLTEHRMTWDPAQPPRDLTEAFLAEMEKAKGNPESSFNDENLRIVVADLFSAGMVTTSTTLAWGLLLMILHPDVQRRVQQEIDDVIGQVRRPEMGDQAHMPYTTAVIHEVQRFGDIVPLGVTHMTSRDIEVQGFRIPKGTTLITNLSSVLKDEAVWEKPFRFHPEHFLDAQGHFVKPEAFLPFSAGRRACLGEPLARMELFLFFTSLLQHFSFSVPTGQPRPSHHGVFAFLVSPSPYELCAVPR
Sequence of UGT1A4 (P22310 29-534): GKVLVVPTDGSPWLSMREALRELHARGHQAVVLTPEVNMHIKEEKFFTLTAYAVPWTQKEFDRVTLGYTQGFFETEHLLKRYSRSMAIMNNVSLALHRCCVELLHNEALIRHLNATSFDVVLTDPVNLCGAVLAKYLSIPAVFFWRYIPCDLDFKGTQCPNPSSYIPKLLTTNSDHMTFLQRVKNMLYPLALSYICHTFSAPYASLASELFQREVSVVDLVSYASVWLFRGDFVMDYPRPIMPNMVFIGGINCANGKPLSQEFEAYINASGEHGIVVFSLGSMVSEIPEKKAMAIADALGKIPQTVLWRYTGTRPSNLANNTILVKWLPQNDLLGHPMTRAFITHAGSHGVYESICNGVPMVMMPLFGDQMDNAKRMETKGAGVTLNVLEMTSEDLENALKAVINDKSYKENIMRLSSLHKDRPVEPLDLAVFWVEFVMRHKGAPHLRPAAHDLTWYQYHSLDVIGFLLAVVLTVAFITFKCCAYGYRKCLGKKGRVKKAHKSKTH

Cc1cn([C@H]2C[C@H](N=[N+]=[N-])[C@@H](CO)O2)c(=O)[nH]c1=O [AZT]
EC50 fold change compared to wild-type virus [1]: 1.0
EC50 fold change compared to wild-type virus [2]: 3.45
EC50 fold change compared to wild-type virus [3]: 1.0
EC50 fold change compared to wild-type virus [4]: 3.29
EC50 fold change compared to wild-type virus [5]: 1.18

O=C(C=C(O)c1cc(Cc2c(F)cccc2F)cn(Cc2ccccc2F)c1=O)C(=O)NN1CCCC1=O [Compound 1, 4-(5-(2,6-difluorobenzyl)-1-(2-fluorobenzyl)-2-oxo-1,2-dihydropyridin-3-yl)-4-hydroxy-2-oxo-N-(2-oxopyrrolidin-1-yl)but-3-enamide]
IC50 [6]: > 200000 nM
EC50 fold change compared to wild-type virus [1]: 5.20
EC50 [7, 31]: 29.8 nM
Therapeutic Index (CC50/EC50) ([7]; PBMC, isolate 98IN022, subtype C): 3,228
CC50 [8]: 96200 nM
EC50 fold change compared to wild-type virus [2]: 6.13
EC50 [9, 31]: 52.4 nM
Therapeutic Index (CC50/EC50) ([9]; PBMC, isolate CMU08, subtype E): 1,836
IC50 [10]: > 200000 nM
EC50 [11, 31]: 48.5 nM
Therapeutic Index (CC50/EC50) ([11]; PBMC, isolate 93UG067, subtype D): 1,984
EC50 fold change compared to wild-type virus [3]: 1.0
inhibition of UGT1A4 [12]: not an inhibitor
EC50 fold change compared to wild-type virus [4]: 8.20
IC50 [13]: > 200000 nM
EC50 [14, 31]: 6.89 nM
Therapeutic Index (CC50/EC50) ([14]; PBMC, isolate 91US004, subtype B): 13,962
Therapeutic Index (CC50/EC50) ([15]; SIV isolate MAC251): 5,037
EC50 ([15]; Simian immunodeficiency virus, in Homo sapiens, read-out: EC50 (± SD)): 19.1 nM
EC50 [16, 31]: 33.4 nM
Therapeutic Index (CC50/EC50) ([16]; PBMC, isolate CDC310342, CRF02-AG): 2,880
EC50 fold change compared to wild-type virus [17]: 18.8
Glucuronide (formed) [18]: None^a
EC50 [19, 31]: 34.9 nM
Therapeutic Index (CC50/EC50) ([19]; PBMC, isolate G3, subtype G): 2,756
IC50 [20]: > 200000 nM
Glucuronide (formed) [21]: None^a
EC50 ([22]; Human immunodeficiency virus 2, PBMC, in Homo sapiens, read-out: EC50 (± SD)): 86 nM
Therapeutic Index (CC50/EC50) ([22]; PBMC, HIV-2 isolate CDC310319): 1,119
EC50 [23]: 35 nM
IC50 [24]: > 200000 nM
inhibition at 30 min, 200 μM ([24]; human, liver microsomes, pH 7.4, probe tolbutamide 500 μM): 15.5%
EC50 [25, 31]: 18.3 nM
Therapeutic Index (CC50/EC50) ([25]; PBMC, isolate 93BR029, subtype F): 5,257
activation of CYP isozymes [26]: not an activator
EC50 [27, 31]: 20.8 nM
Therapeutic Index (CC50/EC50) ([27]; PBMC, isolate 92RW016, subtype A): 4,625
Glucuronide (formed) [28]: None^a
stability in pooled human liver microsomes ([29]; 50 μM, 0.5 mg/mL protein, NADPH, 37 °C): relatively stable
EC50 fold change compared to wild-type virus [5]: 1.87
activation of UGT isozymes [30]: no indication of the activation

COc1cc2c(cc1Cc1cccc(Cl)c1F)c(=O)c(C(=O)O)cn2[C@H](CO)C(C)C [Elvitegravir, elvitegravir]
EC50 fold change compared to wild-type virus [1]: 5.5
EC50 fold change compared to wild-type virus [2]: 134
EC50 fold change compared to wild-type virus [3]: 1.0
EC50 fold change compared to wild-type virus [4]: 200
EC50 fold change compared to wild-type virus [17]: 96.1
EC50 fold change compared to wild-type virus [5]: 46.7

C[C@]12CC[C@@H]3c4ccc(O)cc4CC[C@H]3[C@@H]1CC[C@@H]2O [Estradiol, reference compound]
Glucuronide (formed) [21]: Glucuronide
Glucuronide (formed) [28]: Glucuronides (two)

Cc1cc(=O)oc2cc(O)ccc12 [Methylumbelliferone, 4-methylumbelliferone]
Glucuronide (formed) [28]: Glucuronide

CN1CCN(CCCN2c3ccccc3Sc3ccc(C(F)(F)F)cc32)CC1 [Trifluoperazine]
Glucuronide (formed) ([28]; pHLM (Xenotech), HPLC): N-Glucuronide

Cc1ncc2n1-c1ccc(Cl)cc1C(c1ccccc1F)=NC2 [midazolam]
remaining at 1 h ([29]; human, microsomes, pH 7.4): 61.5%
Km ([29]; human, pH 7.4): 2.52 µM
